Experiment [1] deals with Cavia porcellus. As to the kind of experiment: Histamine induced lethality, at 60-min pretreatment time when 30 mg/kg compound was administered perorally in guinea pigs. Conditions: route oral. It counts as functional.
The subject of experiment [2] is Cavia porcellus. The experiment can be described thus: Histamine induced lethality, at 60-min pretreatment time when 3 mg/kg compound was administered perorally in guinea pigs. It counts as functional. As to conditions: route oral.
Experiment [3] has as its target Histamine H1 receptor (Cavia porcellus) (UniProt P31389). As to the kind of experiment: Histamine induced lethality, at 30-min pretreatment time of 3 mg/kg i.p. in guinea pigs. The class given is functional, organism-based. Details: dose 3 mg/kg. Conditions: at 3 mg/kg.
For experiment [4], the system named is Cavia porcellus. As to the kind of experiment: Histamine induced lethality, at 30-min pretreatment time when 30 mg/kg compound was administered intra peritoneally in guinea pigs. It counts as functional.
In experiment [5] the test system is Cavia porcellus. The experiment can be described thus: Histamine induced lethality, at 60-min pretreatment time when 0.3 mg/kg compound was administered perorally in guinea pigs. It counts as functional. Conditions: route oral.
Experiment [6] has as its system Cavia porcellus. As to the kind of experiment: Histamine induced lethality, at 60-min pretreatment time when 1 mg/kg compound was administered perorally in guinea pigs. The class given is functional. As to conditions: route oral.
Experiment [7] concerns the target Histamine H1 receptor (Cavia porcellus) (UniProt P31389). As to the kind of experiment: Histamine induced lethality, at 60-min pretreatment time of 0.1 mg/kg p.o. in guinea pigs. It counts as functional, organism-based. Further details: dose 0.1 mg/kg. As to conditions: at 0.1 mg/kg.
The species entered for experiment [8] is Cavia porcellus. As to the kind of experiment: Effective dose that protects guinea pigs against histamine induced lethality at 6 hours pretreatment time. The class given is functional. The method in brief:
(§1)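 Survival at 24 h after challenge was scored as protection. Groups of 5–10 animals per treatment; ED50 was calculated by the Litchfield–Wilcoxon method or by computer probit analysis.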

The species entered for experiment [9] is Cavia porcellus. The experiment can be described thus: Effective dose that protects guinea pigs against histamine induced lethality, at 1 hour pretreatment time. The class given is functional. The method in brief:
as §1

The text below walks through data of ChEMBL document CHEMBL1124606, “Benzo- and pyrido-1,4-oxazepin-5-ones and -thiones: synthesis and structure-activity relationships of a new series of H1 antihistamines” (1989).

Histamine H1 receptor (Cavia porcellus), sequence (P31389 whole entry): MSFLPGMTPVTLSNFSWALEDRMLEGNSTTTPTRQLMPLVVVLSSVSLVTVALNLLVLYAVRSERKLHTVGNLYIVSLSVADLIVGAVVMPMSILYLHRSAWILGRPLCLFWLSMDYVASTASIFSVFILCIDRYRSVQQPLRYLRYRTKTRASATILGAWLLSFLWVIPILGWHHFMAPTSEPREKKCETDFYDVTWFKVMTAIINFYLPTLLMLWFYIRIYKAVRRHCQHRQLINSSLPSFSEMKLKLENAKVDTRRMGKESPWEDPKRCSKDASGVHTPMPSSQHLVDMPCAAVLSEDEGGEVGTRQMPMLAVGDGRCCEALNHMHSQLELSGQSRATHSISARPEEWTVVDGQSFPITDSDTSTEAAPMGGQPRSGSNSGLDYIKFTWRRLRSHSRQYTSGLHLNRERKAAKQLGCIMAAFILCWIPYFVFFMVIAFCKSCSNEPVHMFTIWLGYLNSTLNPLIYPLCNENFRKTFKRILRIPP

For `COc1ccc(CCN(C)CCC2CN(C)C(=S)c3cccnc3O2)cc1` (stereo unspecified), in the experiment with Cavia porcellus [1], the survival at 30 mg/kg came out at 100%. Moreover, the survival at 3 mg/kg in the experiment with Cavia porcellus [2] turned out to be 33%.
With `CC(CC1CN(C)C(=O)c2cccnc2O1)N(C)C` (stereo unspecified), the Survival in [3] is 0%. Besides, in the experiment on Cavia porcellus [4], the survival at 30 mg/kg worked out at 100%.
As to `S=C1c2ccccc2OC(CCN2CCOCC2)CN1Cc1ccccc1` (stereo unspecified), the survival at 30 mg/kg in the experiment on Cavia porcellus [4] is 0%.
With `CN(C)CCC1CN=C(S)c2cccnc2O1` (stereo unspecified), in the experiment with Cavia porcellus [2], the survival at 3 mg/kg turned out to be 100%. In addition, the survival at 0.3 mg/kg with Cavia porcellus [5] was 0%. Further, in the experiment on Cavia porcellus [6], the survival at 1 mg/kg is 33%.
On to `CN(C)CCC1CN(C)C(=S)c2cc(-c3ccccc3)cnc2O1` (stereo unspecified), for which the survival at 3 mg/kg in the experiment with Cavia porcellus [2] turned out to be 100%. In the experiment on Cavia porcellus [5], the survival at 0.3 mg/kg was determined as 0%. Further, the survival at 1 mg/kg in the experiment on Cavia porcellus [6] was 100%.
Consider `CN(C)CCC1CN(C)C(=S)c2cc3ccccc3nc2O1` (stereo unspecified), for which, in experiment [7], the Survival came out at 67%. Further, the results for the ED50 in the experiment filed under Cavia porcellus [8] and in the experiment listed under Cavia porcellus [9] were 2.9 mg/kg and 0.1 mg/kg, respectively. Besides, the survival at 0.3 mg/kg in the experiment on Cavia porcellus [5] is 100%.
For `CN1CC(CCN2CCCCC2)Oc2ncccc2C1=S` (stereo unspecified), the Survival in experiment [3] was 0%. For the same compound, the survival at 30 mg/kg with Cavia porcellus [4] was 100%.
Taken in the same sequence, the figures for `CN1CC(CCCN)Oc2ncccc2C1=O` (stereo unspecified) were 0% and 100%.
Regarding `CN(C)CCC1CN(C)C(=S)c2cc(Br)cnc2O1` (stereo unspecified), the Survival in [7] stood at 100%. Further, the ED50 (in general, the midpoint of the dose-response relation) in the experiment filed under Cavia porcellus [8] was 2 mg/kg; in the experiment filed under Cavia porcellus [9], 0.05 mg/kg.
Turning to `CN1CC(CCNC2CC2)Oc2ncccc2C1=S` (stereo unspecified), the survival at 30 mg/kg in the experiment on Cavia porcellus [4] was 0%.
Still for that read-out and setting: with `CN(C)CCC1CN(C)C(=O)c2c(cncc2N(C)C)O1` (stereo unspecified) the figure was 0%.
As for `CN1CC(CCN2CCOCC2)Oc2ncccc2C1=S` (stereo unspecified), in experiment [3], the Survival was 0%. Moreover, the survival at 30 mg/kg with Cavia porcellus [4] was 100%.
Turning to `CN(C)CCC1CN(C)C(=S)c2cc(F)ccc2O1` (stereo unspecified), the survival at 3 mg/kg in the experiment with Cavia porcellus [2] is 100%. Moreover, the survival at 0.3 mg/kg in the experiment on Cavia porcellus [5] is 0%. For the same compound, the survival at 1 mg/kg in the experiment on Cavia porcellus [6] was determined as 20%.
For the compound `CN1CC(CCN2CCC2)Oc2ncccc2C1=S` (stereo unspecified), in [7], the Survival came to 100%. The ED50 in the experiment listed under Cavia porcellus [8] was 1 mg/kg; in the experiment filed under Cavia porcellus [9], 0.04 mg/kg.
For the compound `CCN(CC)CCC1CN(C)C(=S)c2cc(Cl)cnc2O1` (stereo unspecified), the survival at 3 mg/kg in the experiment with Cavia porcellus [2] came out at 100%. Further, in the experiment on Cavia porcellus [5], the survival at 0.3 mg/kg was 20%. Further, in the experiment filed under Cavia porcellus [9], the ED50 turned out to be 0.39 mg/kg.
In the case of `CN(C)CCCOc1ncccc1C(=S)N(C)C`, the survival at 30 mg/kg in the experiment on Cavia porcellus [4] stood at 0%.
Consider `CN1CC(CCN2CCC2)Oc2ccc(Cl)cc2C1=S` (stereo unspecified), for which the Survival in experiment [7] worked out at 40%. For the same compound, in the experiment on Cavia porcellus [5], the survival at 0.3 mg/kg was found to be 100%. For the same compound, the ED50 in the experiment listed under Cavia porcellus [9] turned out to be 0.12 mg/kg.
On to `COc1ccc(CN(C)CCC2CN(C)C(=S)c3cccnc3O2)cc1` (stereo unspecified), for which, in the experiment with Cavia porcellus [2], the survival at 3 mg/kg turned out to be 67%. For the same compound, the survival at 1 mg/kg in the experiment on Cavia porcellus [6] came to 0%.
In the case of `CN(C)CC1CN(C)C(=O)c2cccnc2O1` (stereo unspecified), the survival at 30 mg/kg with Cavia porcellus [4] is 0%.
Take `CN(CCC1CN(C)C(=S)c2cccnc2O1)Cc1ccc(C(C)(C)C)cc1` (stereo unspecified): the survival at 3 mg/kg with Cavia porcellus [2] was 100%. Also, the survival at 0.3 mg/kg in the experiment with Cavia porcellus [5] is 0%. Further, the survival at 1 mg/kg in the experiment with Cavia porcellus [6] was 40%.
As for `CC(=O)Nc1ccc2c(c1)C(=S)N(C)CC(CCN(C)C)O2` (stereo unspecified), the survival at 3 mg/kg with Cavia porcellus [2] was found to be 100%. The survival at 0.3 mg/kg with Cavia porcellus [5] was 0%.
For the compound `CN1CC(CC[N+](C)(C)C)Oc2ncccc2C1=S` (stereo unspecified), the Survival in experiment [3] was 0%. Moreover, the survival at 30 mg/kg in the experiment on Cavia porcellus [4] is 100%.
In the case of `CCN1CC(CCN(C)C)N(C)c2ccccc2C1=O` (stereo unspecified), in the experiment with Cavia porcellus [4], the survival at 30 mg/kg was determined as 0%.
With `CN(CCC1CN(C)C(=S)c2cccnc2O1)Cc1ccccc1` (stereo unspecified), the survival at 3 mg/kg in the experiment with Cavia porcellus [2] was found to be 100%. Besides, the survival at 1 mg/kg with Cavia porcellus [6] stood at 0%.
Turning to `CN1CC(CCN2CCCC2)Oc2ncc(Cl)cc2C1=S` (stereo unspecified), the Survival in experiment [7] is 40%. In addition, the survival at 0.3 mg/kg in the experiment with Cavia porcellus [5] was found to be 100%. The ED50 in the experiment filed under Cavia porcellus [9] was 0.12 mg/kg.
As to `CN(C)CCC1(C)CN(C)C(=O)c2cccnc2O1` (stereo unspecified), the survival at 3 mg/kg in the experiment with Cavia porcellus [2] turned out to be 67%. Moreover, in the experiment with Cavia porcellus [5], the survival at 0.3 mg/kg was found to be 67%. Also, the ED50 in the experiment listed under Cavia porcellus [9] was found to be 0.45 mg/kg.
In the case of `CN(C)CCC1CN(C)C(=S)c2cc(N)ccc2O1` (stereo unspecified), the survival at 3 mg/kg in the experiment on Cavia porcellus [2] was 100%. Further, the survival at 1 mg/kg with Cavia porcellus [6] was determined as 0%.
On to `O=C1c2ccccc2OC(CCN2CCOCC2)CN1Cc1ccccc1` (stereo unspecified), for which the survival at 30 mg/kg with Cavia porcellus [4] was 0%.
For the compound `CN(C)CCCC1CN(C)C(=O)c2cccnc2O1` (stereo unspecified), the Survival in experiment [3] stood at 0%. The survival at 30 mg/kg in the experiment with Cavia porcellus [4] turned out to be 100%.
Regarding `CN1CC(CCn2cccn2)Oc2ncccc2C1=S` (stereo unspecified), in the experiment with Cavia porcellus [4], the survival at 30 mg/kg came to 33%.
Still for that read-out and setting: with `CN(C)CC1CN(C)C(=S)c2cccnc2O1` (stereo unspecified) the figure was 0%.
`CCN1CC(CCN(C)C)Oc2ncccc2C1=S` (stereo unspecified): the survival at 3 mg/kg in the experiment with Cavia porcellus [2] came to 100%. Further, the survival at 1 mg/kg in the experiment on Cavia porcellus [6] was 33%.
`CN(C)CCCC1CN(C)C(=S)c2cccnc2O1` (stereo unspecified): in [3], the Survival was 33%. In the experiment with Cavia porcellus [4], the survival at 30 mg/kg stood at 100%.
In the case of `CN1CC(CCN2CC=CC2)Oc2ncccc2C1=S` (stereo unspecified), in the experiment with Cavia porcellus [2], the survival at 3 mg/kg came out at 100%. The survival at 1 mg/kg with Cavia porcellus [6] worked out at 0%.
